Compounds with a hit are over-represented: about 4.9% of the library has one in this group of screens.
NF-kB expr up: raises NF-kB expression in human neuronal cells; AID 1239; hit rate 1.6% among 190,000; fold change at 12.5 µM; NF-kB reporter expression; stronger effect = higher value; in the data active = fold change above about 3.3
APP 5'UTR act: activates APP 5'UTR luciferase reporter | SH-SY5Y APP 5'UTR luciferase reporter, luminescence; zero percent = DMSO vehicle wells | activation, % at 2 µM | hit rate 1% among 190,000 | AID 1276;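 active = activation above a set limit, based on mean plus 3 SD of controls, cut at about 140% in these data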
STAT3 act: activators of IL-6 induced STAT3 signaling | hit rate 0.91% among 190,000 | activation (% of control), % at 5.6 µM | U3A cells, IL-6 STAT3-luciferase reporter, luminescence; 100% = signal with IL-6 EC80 alone;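 active = activation above the screen-wide mean of compound activation plus 3 SD, cut at about 130% in these data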
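Material: STAT1-lacking human U3A cells, STAT3 luciferase reporter | Benchmarks: IL-6-only wells as 100% reference | Probe or stimulus: IL-6 (33 ng/mL) | Timing: Compound 1 h, then IL-6 6 h at 37 °C | Detection: Luminescence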
STAT1 activator: activators of IFN-gamma induced STAT1 signaling; hit rate 2.6% among 200,000; activation (% of control), % at 5.5 µM; AID 932; NIH 3T3 STAT1-luciferase reporter, luminescence; 100% = IFN-gamma alone, no compound;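 active = activation above the screen-wide mean activation plus 3 SD, cut at about 130% in these data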
STAT1 inh: inhibitors of IFN-gamma induced STAT1 signaling; NIH 3T3 STAT1-luciferase reporter, luminescence; inhibition, % at 5.5 µM; hit rate 0.35% among 200,000;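 active = inhibition above a set limit, the mean inhibition across all tested compounds plus 3 SD, cut at about 34% in these data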
STAT3 blocker: reduces IL-6 driven STAT3 reporter signal. U3A cells, IL-6 STAT3-luciferase reporter, luminescence; host cell line lacks STAT1. inhibition, % at 5.5 µM. hit rate 0.89% among 190,000;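 active = inhibition above the mean inhibition across all screened compounds plus 3 SD, cut at about 44% in these data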
A number is an active result; . = inactive; / = no result given.

SMILES	NF-kB expr up	APP 5'UTR act	STAT3 act	STAT1 activator	STAT1 inh	STAT3 blocker
CC(=O)c1c(C)[nH]c(C(=O)Nc2ccc(C)cn2)c1C	.	.	.	.	39	90
CN(C)S(=O)(=O)c1cc(NC(=O)CN2CCN(c3ccccc3F)CC2)ccc1Cl	.	.	.	.	.	.
COc1ccc(C2=C(C#N)C(=O)OC2)cc1	.	.	.	.	36	.
CCOC(=O)N1CCN(Cc2ccc(O)c3ncccc23)CC1	4.79	.	.	.	.	.
COc1ccc(NC(=O)CN(C)C2CCCCC2)c([N+](=O)[O-])c1	.	.	.	.	.	.
O=C(Nc1nc2ccccc2[nH]1)c1ccc(F)c(S(=O)(=O)N2CCOCC2)c1	.	.	.	.	.	.
Cc1ccccc1-c1noc(-c2ccc(O)cc2)n1	7.71	156.5	.	140.3	.	.
Cc1ccc(C(=O)NC2CCCCC2)cc1	.	.	.	139	.	.
Cc1ccc(C)c(NC(=S)Nc2cccc3cnccc23)c1	.	.	.	.	.	.
COc1ccc(CCNc2cc(N3CCN(C(=O)c4ccc(C)cc4)CC3)ccc2[N+](=O)[O-])cc1OC	.	.	.	.	.	.
Cc1ccc(C(=O)/C=C/Nc2ccccc2C(N)=O)o1	.	.	.	.	.	.
CC(C)Cc1cc(C(=O)NCc2cccs2)no1	.	.	.	134	.	.
CC(C)N(Cc1cnn(C)c1)Cc1nc(Cc2ccccc2Cl)no1	.	.	.	.	.	.
CCC(=O)N/C(=N/c1nc(C)cc(C)n1)Nc1cccc(OC)c1	.	.	.	.	.	.
COc1ccc(C2=NOC(CNC(N)=S)C2)cc1 (configuration not stated)	4.3	.	.	.	.	.
CCOc1ccc(S(=O)(=O)N(C)c2ccc(OCC(=O)Nc3nccs3)cc2)cc1	.	.	.	.	.	.
O=C(CSCc1cccc(F)c1)NCc1ccccc1	.	.	.	133	.	.
CC1=NN(c2ccccc2)C(=O)/C1=C\c1cc(C)n(-c2ccccc2)c1C	.	.	.	.	.	.
CSc1ccc(-c2cc(=O)c3ccccc3o2)cc1	.	142	141	134	.	.
COc1cccc(Nc2nc(N)nc(-c3oc4ccccc4c3C)n2)c1	.	.	.	134	.	.
Clc1ccc(-c2nc3ccccn3c2CN2CCCCC2)cc1	.	.	.	.	.	45.7
COc1ccc(-n2nc(C(=O)NCC(=O)N3CCN(c4ccccn4)CC3)c3ccccc3c2=O)cc1OC	.	.	.	.	.	.
Cc1cc(/C=C2/C(=O)NN(c3ccccc3)C2=O)c(C)n1-c1cccc(O)c1	.	181	.	.	.	.
O=c1/c(=C\c2cccn2-c2ccccc2)sc2nc3ccccc3n12	.	.	.	.	.	.
C/C(CCC(C)C)=N\Nc1cc(C)c2ccccc2n1	.	.	.	.	.	.
SMILES	NF-kB expr up	APP 5'UTR act	STAT3 act	STAT1 activator	STAT1 inh	STAT3 blocker
Clc1ccc(-n2nnc(-c3nccs3)n2)cc1Cl	4.8	199	/	.	.	/
Cc1ccccc1C(=O)Oc1cccc(Nc2ncnc3ccccc23)c1	/	.	.	.	.	66.8
Fc1ccc(-n2ncc3c(SCc4cccnc4)ncnc32)cc1	3.4	.	.	.	.	.
COc1ccc(-c2csc(NC(C)=O)n2)cc1OC	.	.	.	.	.	.
CC(NC(=O)c1ccco1)C(=O)OC(C)C(=O)NCc1ccccc1 (configuration not stated)	.	.	.	.	.	.
CCN(CC)c1ccc(C(=O)Nc2cccc(F)c2)cc1	8.4	181	.	.	.	.
O=C(NCCC1=CCCCC1)NC1CCCCC1	4.5	.	.	144	.	.
COc1ccc(CN2CCN(C(=O)c3ccc4nc(N5CCOCC5)sc4c3)CC2)c(OC)c1OC	.	.	.	.	.	.
CCc1nc2ccc(C(=O)NCc3ccccc3)cc2nc1CC	.	.	.	.	.	.
Nc1nonc1-c1nc2ccccc2n1Cc1ccc(F)cc1Cl	.	.	161	135	.	.
O=C(Nc1ccc2cn[nH]c2c1)c1c(Cl)cccc1Cl	.	.	.	.	.	.
O=C(Nc1nccs1)c1ccc2nccnc2c1	.	.	.	.	.	.
COCCNc1oc(-c2ccc(Cl)cc2)nc1C#N	.	.	.	129	.	.
O=C(O)/C=C/c1ccc([N+](=O)[O-])o1	.	.	.	.	.	.
O=C(COc1ccccc1)NC1CCSC1=O (configuration not stated)	.	.	.	.	.	.
Cc1nc(NC2=NCN(CCc3ccccc3)CN2)nc2c(C)cccc12	/	.	158	.	.	.
CCOP(=O)(OCC)C(Nc1ccc(OC)cc1)c1ccco1 (configuration not stated)	.	.	.	.	.	.
c1cn2cc(-c3ccc4c(c3)OCO4)nc2s1	6.07	149.0	.	141.0	.	.
COc1ccc(CC(=O)Nc2cccc(-c3nnc(-c4ccccc4)o3)c2)cc1OC	.	.	.	.	.	.
COc1cccc(Nc2nc(-c3ccc4c(c3)OCCO4)cs2)c1	.	162	.	148	.	.
CSc1ccc(C2c3[nH]c4ccccc4c3CCN2C(=O)c2ccnn2C)cc1 (configuration not stated)	.	.	150	137	.	.
O=c1[nH]c2ccc(Cl)cc2c(-c2ccccc2)c1SC(=S)N1CCCCC1	.	.	.	.	.	.
Cc1ccnc(N2CCC(C(=O)NCc3ccccc3F)CC2)n1	.	.	.	.	.	.
Cc1c(/C=C/C(=O)c2ccccc2O)cnn1C	3.92	.	.	.	.	.
Cc1ccc2nc(-c3ccc(N4C(=N)SC5CS(=O)(=O)CC54)cc3)sc2c1 (configuration not stated)	.	.	.	130.0	.	.
SMILES	NF-kB expr up	APP 5'UTR act	STAT3 act	STAT1 activator	STAT1 inh	STAT3 blocker
COc1ccc2sc(NC(=O)CC(C)C)nc2c1	3.5	.	.	146	.	.
CCc1cc2c(=O)n(-c3ccc(C)cc3)cnc2s1	4.2	.	.	139	.	.
COc1ccc(C(=O)Nn2c(SCc3cccc([N+](=O)[O-])c3)nc3ccccc3c2=O)cc1	.	.	.	143.6	.	.
Cc1ccccc1-c1noc(-c2ccccc2F)n1	6.8	.	.	138.8	.	.
Cc1cc(C(=O)Nc2ccc3c(c2)OCCO3)co1	4.7	138.1	.	.	.	.
CN(C)c1ccc(C(=O)n2nnc3ccccc32)cc1	.	.	.	.	.	.
O=C(N/N=C/c1cccnc1)c1ccc2c(c1)OCCO2	.	.	.	.	.	.
O=C(O)c1ccc(-c2nc(-c3ccc(Cl)cc3Cl)cs2)cc1	.	.	.	137.1	.	.
